Key:
Bacillus subtilis [1] = assay: Inhibition of Bacillus subtilis full length NusB/GST-tagged NusE interaction at 25 uM preincubated with NusE for 15 mins followed by incubation with NusB for 1 hr by ELISA
Method in brief: (§1)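 Wells coated overnight at 4 °C with purified full-length B. subtilis NusB (250 nM in PBS), then blocked with 1% BSA/PBS for 2 h at RT. Inhibitor preincubated with GST-NusE (200 nM) for 15 min at 37 °C, then added to wells for 1 h at RT. Bound NusE detected with rabbit anti-GST (1:2000), goat anti-rabbit HRP (1:2000) and TMB (6 min, 37 °C), read at OD 600 nm.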

[2] = Inhibition of Bacillus subtilis full length NusB/GST-tagged NusE preincubated with NusE for 15 mins followed by incubation with NusB for 1 hr by ELISA; method in brief: as §1
Escherichia coli = assay: Growth inhibition of Escherichia coli DH5alpha at 200 uM measured every 10 mins for 16 hrs; format: functional; conditions: DH5[alpha], read-out: GI
Method in brief: (§2)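 Cells grown at 37 °C in LB with shaking to OD 0.6–0.7 AU, then added to LB containing compound (50 mM DMSO stocks, serially diluted to 200 μM). Plates incubated at 37 °C, 200 rpm. OD600 was read every 10 min for 16 h with LB as blank. Triplicates, with growth compared to cells given equal DMSO.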

Bacillus subtilis [3] = assay: Growth inhibition of Bacillus subtilis at 200 uM measured every 10 mins for 16 hrs; format: functional; conditions: read-out: GI; method in brief: as §2

Compound	inhibition (Bacillus subtilis [1])	IC50 [2]	inhibition of growth at 200 µM (Escherichia coli)	inhibition of growth at 200 µM (Bacillus subtilis [3])
COc1ccc(-c2cc(-c3ccc(OC)c(OC)c3)nc(NS(=O)(=O)c3ccc(N)cc3)n2)c(OC)c1	3%	–	–	–
Oc1ccccc1CNc1ccc(OCCCCOc2ccc(NCc3ccccc3O)cc2)cc1	45%	210 µM	–	–
CCNC(=O)Nc1ccc(OCCCCOc2ccc(NC(=O)NCC)cc2)cc1	52%	19.8 µM	17%	–
COc1ccc(-c2cc(-c3ccc(OC)c(OC)c3)nc(NS(=O)(=O)c3ccc(NC(C)=O)cc3)n2)c(OC)c1	88%	6.1 µM	21%	9%
O=[N+]([O-])c1ccc(OCC(O)CNCCNc2nccc(C(F)(F)F)n2)cc1 (racemic)	–	–	11%	19%

Now from value to compound, other results behind:

inhibition (Bacillus subtilis [1])	IC50 [2]	Compound	inhibition of growth at 200 µM (Escherichia coli)	inhibition of growth at 200 µM (Bacillus subtilis [3])
–	71 µM	H-YDHRLLDQS-NH2	–	–
48%	–	COc1ccc(/C=C/C(=O)c2ccc(OC)c(OC)c2)c(OC)c1	–	–
5%	–	COc1cc(/C=N/NC(=O)CCc2ccc(O)cc2)cc(OC)c1OC	10%	44%

Source: ChEMBL document CHEMBL3872271, “Identification and validation of small molecule modulators of the NusB-NusE interaction” (Bioorg Med Chem Lett, 2017)
